In ChEMBL document CHEMBL3632600, “Novel arylalkylamine compounds exhibits potent selective antiparasitic activity against Leishmania major” (Bioorg Med Chem Lett, 2015):

Assays:
Leishmania major [1] = assay: Antileishmanial activity against promastigote stage of Leishmania major Friedlin clone V1 assessed as parasite survival after 72 hrs by luciferase reporter gene assay; assay type: functional; conditions: Friedlin clone V1, 72 h, read-out: LD50 (the source's name)
Method in brief: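 Luciferase-expressing L. major Friedlin clone V1 promastigotes exposed to compound for 72 h; Amphotericin B served as positive control. Lethality is expressed as LD50.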

LLC-MK2 = assay: Cytotoxicity against monkey LLC-MK2 cells after 96 hrs by Alamar Blue assay; assay type: cell-based; conditions: Macaca mulatta, LLC-MK2, 96 h
U2OS = assay: Cytotoxicity against human U2OS cells after 96 hrs by Alamar Blue assay; assay type: cell-based
RAW264.7 = assay: Cytotoxicity against mouse Raw264.7 cells after 96 hrs by Alamar Blue assay; assay type: cell-based; conditions: RAW264.7, 96 h
[2] = Cytotoxicity against mouse intraperitoneal macrophages after 48 hrs by Alamar Blue assay; assay type: cell-based; conditions: Peritoneal macrophage cell
Leishmania major [3] = assay: Antileishmanial activity against amastigote stage of Leishmania major in starch-activated mouse intraperitoneal macrophages assessed as inhibition of intracellular parasite proliferation at 5 uM after 48 hrs by annexin-V 488/DAPI staining-based microplate confocal microscopic analysis relative to control; assay type: functional
Method in brief: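 Macrophages infected 24 h after plating with L. major metacyclic promastigotes at 10 parasites per cell, then treated 48 h at 5 µM. Fixed, stained with annexin-V 488 and DAPI; infected cells (5 or more amastigotes per macrophage) and amastigotes counted by high-content confocal imaging. Negative control 1% DMSO; positive control amphotericin B 25 µM.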

Leishmania major [4] = assay: Antileishmanial activity against promastigote stage of Leishmania major assessed as induction of intracellular reactive oxygen species generation at 3 uM preincubated for 24 hrs followed by H2DCFDA probe addition measured after 20 mins by fluorescence microplate reader analysis relative to vehicle-treated control; assay type: functional
Method in brief: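 L. major promastigotes exposed 24 h (3 µM for the single-concentration read). H2DCFDA then added and incubated a further 20 min at 37 °C; fluorescence read on a microplate reader and expressed relative to 1% DMSO vehicle. Medium-only also served as negative control; hydrogen peroxide 100 µM as positive control.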

## CCOC(=O)c1ccc(NC2CCCCC2)c(N)c1
Leishmania major [1]
  LC50: 28.8 µM
LLC-MK2
  IC50: > 240 µM

## CCOC(=O)c1ccc(NC2CCCCC2)c([N+](=O)[O-])c1
Leishmania major [1]
  LC50: > 10 µM

## CCOC(=O)c1ccc(NC2CCOCC2)c(N)c1
Leishmania major [1]
  LC50: > 10 µM

## Nc1cc(C(=O)OCCN2CCOCC2)ccc1NC1CCCCC1
Leishmania major [1]
  LC50: > 10 µM

## CCOC(=O)c1cc(N)c(NC2CCCCC2)cc1F
Leishmania major [1]
  LC50: > 10 µM

## CCOC(=O)c1ccc(N[C@H]2CC[C@H](N)CC2)c(N)c1
Leishmania major [1]
  LC50: > 10 µM

## CCCCCCCCCCOC(=O)c1cc(N)c(NC2CCCCC2)cc1F
Leishmania major [1]
  LC50: > 10 µM

## CCOC(=O)c1cnc(NC2CCCCC2)c(N)c1
Leishmania major [1]
  LC50: > 10 µM

## CCOC(=O)c1ccc(NC2CCCCC2)c(NCc2ccccc2)c1
Leishmania major [1]
  LC50: 3.34 µM
U2OS
  IC50: > 80 µM
RAW264.7
  IC50: > 80 µM
[2]
  IC50: > 80 µM
Leishmania major [3]
  inhibition at 5 µM: 80%
Leishmania major [4]
  fold change (FC): 1.75

## CCOC(=O)c1ccc(NC2CCCCC2)c(NCc2ccc(C#N)cc2)c1
Leishmania major [1]
  LC50: > 10 µM

## CCOC(=O)c1ccc(NC2CCCCC2)c(NCc2ccc(C(=O)OC)cc2)c1
Leishmania major [1]
  LC50: > 10 µM

## CCOC(=O)c1ccc(NC2CCCCC2)c(NCc2ccc([N+](=O)[O-])cc2)c1
Leishmania major [1]
  LC50: > 10 µM

## CCOC(=O)c1ccc(NC2CCCCC2)c(NCc2ccccc2[N+](=O)[O-])c1
Leishmania major [1]
  LC50: > 10 µM

## CCOC(=O)c1ccc(NC2CCCCC2)c(NCc2cccc(Cl)c2)c1
Leishmania major [1]
  LC50: > 10 µM

## CCOC(=O)c1ccc(NC2CCCCC2)c(NCc2cccc(F)c2)c1
Leishmania major [1]
  LC50: > 10 µM

## CCOC(=O)c1ccc(NC2CCCCC2)c(NCc2cc(F)cc(Br)c2)c1
Leishmania major [1]
  LC50: > 10 µM

## CCOC(=O)c1ccc(NC2CCCCC2)c(NCc2ccc(F)c(C#N)c2)c1
Leishmania major [1]
  LC50: > 10 µM

## CCOC(=O)c1ccc(NC2CCCCC2)c(NCc2ccc(OC)cc2)c1
Leishmania major [1]
  LC50: > 10 µM

## CCOC(=O)c1ccc(NC2CCCCC2)c(NCc2cccc(OC)c2)c1
Leishmania major [1]
  LC50: 4.98 µM

## CCOC(=O)c1ccc(NC2CCC(C(C)(C)C)CC2)c(NCc2ccccc2)c1 (stereo not drawn)
Leishmania major [1]
  LC50: > 10 µM

## CCOC(=O)c1ccc(NC2CCC(C(C)(C)C)CC2)c(NCc2ccncn2)c1 (stereo not drawn)
Leishmania major [1]
  LC50: 4.92 µM

## CCOC(=O)c1cc(NCc2ccncn2)c(NC2CCCCC2)cc1F
Leishmania major [1]
  LC50: 9.49 µM

## CCOC(=O)c1ccc(NC23CC4CC(CC(C4)C2)C3)c(NCc2ccccc2)c1
Leishmania major [1]
  LC50: > 10 µM

## CCOC(=O)c1ccc(NC23CC4CC(CC(C4)C2)C3)c(NCc2ccncn2)c1
Leishmania major [1]
  LC50: > 10 µM

## CCOC(=O)c1ccc(NC2CCCCC2)c(NC(=O)OC)c1
Leishmania major [1]
  LC50: > 10 µM

## CCOC(=O)c1ccc(NC2CCCCC2)c(N(Cc2ccccc2)Cc2ccccc2)c1
Leishmania major [1]
  LC50: > 10 µM

## O=C(O)c1ccc(NC2CCCCC2)c(NCc2ccccc2)c1
Leishmania major [1]
  LC50: > 10 µM
